The record followed here is PubChem BioAssay AID651952 (The Scripps Research Institute Molecular Screening Center, 2012).

Out of some 2,400 compounds screened, about 940 (39%) were called active.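 The calls were made as follows: active = inhibition above the plate's mean compound inhibition plus 3 SD, computed per plate (cut at about 22% in these data); inactive = the rest.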 These entries were drawn from the full list.

The nature of the assay: inhibition of ATP-evoked calcium response in CHO-Ga16 cells, counter-screen for TAAR1 agonist project, cell-based, fluorescence (AID 651952).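 Also: 0% = EC80 ATP with DMSO and 100% = DMSO wells without ATP.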 The settings on record: CHO-Ga16 ATP-induced calcium, Fluo-8 fluorescence; at 3 µM; hits give high values. The essentials:
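Also added: EC80 ATP stimulus. Test system: parental CHO cells stably overexpressing Gα16, lacking hTAAR1. Incubation: 17–24 h seeding, dye 75 min 37 °C, 30 min RT. Measure: percent inhibition from peak-to-pre-ATP-basal fluorescence ratio, scaled between controls. Repeats: three replicates. Technique: Fluo-8 calcium fluorescence.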
Background: Counterscreens check selectivity or assay interference.
As for `COc1ccc2c(c1)OC(O)(C(F)(F)C(F)F)CC2=O` (stereo not drawn), the inhibition (in general, the relative decrease from the control value, in per cent) is 17.6% (inactive).
Under `Cc1ccc(Sc2cc(N3CCOCC3)nc(-c3ccccc3)n2)cc1` stands -8.38% (inactive).
As for `c1ccc(C2CNCc3c2ccc2ccccc32)cc1` (stereo not drawn), the inhibition is 33.8% (active).
With `CCCCc1c(-c2ccc(Cl)cc2)ncn1CCc1ccccc1OC`, the inhibition was 28% (active).
As for `O=C(COC(=O)Cc1ccccc1F)NCCc1ccccc1`, the figure is 5.44% (inactive); as for `COc1cccc(N(CC(=O)N2CCc3ccccc3C2)S(C)(=O)=O)c1`, 12.7% (inactive); as for `CN(C)CCCN(C(=O)c1ccc(S(=O)(=O)N2CCCc3ccccc32)cc1)c1nc2ccc(F)cc2s1`, 43.4% (active).
Take `CCc1c(-c2ccccc2OC)ncn1CCc1ccccc1OC`: the inhibition was 3.45% (inactive).
Consider `CCN(CC)c1ccc2oc(=O)c(C)nc2c1`, for which the inhibition is 37.7% (active).
As for `Nc1cc(OC(=O)c2ccccc2Br)nn1S(=O)(=O)c1ccccc1`, the figure is 2.75% (inactive); as for `O=C(Nc1ccccc1)Nc1nnc(COc2ccccc2F)s1`, 27.2% (active).
`Cc1ccccc1NC(=S)NC(=O)Cc1ccc(Cl)cc1`: the inhibition was 44.5% (active).
Under `Nc1c(C(=O)c2cccs2)sc2nsc(SCCN3CCCCC3)c12` stands 63% (active); under `O=c1cnnc(Nc2ccccc2)[nH]1`, 7.9% (inactive); under `COc1ccc(OC)c(C(c2nnnn2C(C)(C)C)N2CCc3ccccc3C2)c1` (stereo not drawn), 2.14% (inactive).
Under `CCOC(=O)Cc1csc(NC(=O)Nc2ccccc2)n1` stands 26.6% (active).
In the case of `O=C1CCCC(O)=C1C=NCCc1ccccc1`, the inhibition was 1.71% (inactive).
Under `O=C(NNC(=S)NC(=O)c1cn(-c2ccccc2)nc1-c1ccccc1)c1ccncc1` stands 57.6% (active); under `COc1ccc(C(=O)CN2C(=O)NC(C)(c3ccc(C)cc3)C2=O)cc1OC` (stereo not drawn), 12.3% (inactive).
As for `CCCCCCCCCCOC(=O)Cn1c(COc2ccc(C)cc2)[n+](C)c2ccccc21`, the figure is 75.9% (active); as for `COc1ccc(CC(N)c2csc(NC(=O)Cc3ccccc3)n2)cc1` (stereo not drawn), 20.4% (inactive).
Turning to `CC(Oc1ccc(Cl)cc1)C(=O)OCC(=O)Nc1ncc(Cl)cc1Cl` (stereo not drawn), the inhibition is 12.8% (inactive).
Under `S=C(Nc1ccc(Br)cc1)NC1CCN(Cc2ccccc2)CC1` stands 23.8% (active).
On to `O=C(CNC(=O)c1ccccc1F)OCC(=O)c1c[nH]c2ccccc12`, for which the inhibition is -2.93% (inactive).
In the case of `Cc1cc(=O)oc2c(C)c(OCC(=O)NCCN3CCOCC3)ccc12`, the inhibition was 7.14% (inactive).
With `Cc1cc(C)c2cc(C#N)c(N3CCNCC3)nc2c1`, the inhibition is 3.67% (inactive).
Under `CC(=O)Nc1ccccc1Sc1ccc2c3c(cccc13)C(=O)N(c1ccc(C)cc1)C2=O` stands 2.83% (inactive).
Turning to `Cc1ccccc1-c1nc(CS(=O)(=O)CC(=O)N2CCc3ccccc3C2)c(C)o1`, the inhibition was 18.3% (inactive).
